B1: tRNA (parent)
chain: GUUCCGUUGGCGUAAUGGUAACGCGUCUCCCUCCUAAGGAGAAGACUGCGGGUUCGAGUCCCGUACGGAACG

Fewer inactive variants are shown than the library holds.

The text below walks through data of the RNAGym collection of RNA variant scans (doi:10.1126/science.aae0568).

Variants of B1 are the subject of this data set. Briefly: yeast fitness relative to wild type (ratio to wild type); higher = fitter; tRNA-Arg(CCU), competitive growth, 37 C, YPD. A digest of the protocol:
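Genotype frequency changes were the basis for Darwinian fitness relative to wild type. The frequencies came from 100-nucleotide paired-end sequencing of gene amplicons from the start population and each end population of pooled yeast strains with tRNA-Arg(CCU) gene variants at the native locus. Competition ran in YPD at 37°C for 24 hours in six replicates, genotypes needed ≥ 100 starting reads, and estimates < 0.5 were set to 0.5.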
For A42C A69U, the yeast fitness stood at 0.927. On to G17A U28G C30G A40C A42U, for which the yeast fitness was at most 0.5. To C5U A21U A37C C61A A65C belongs at most 0.5; to U2C G44A, 0.86.

Consider U3A C46G C49U G56C, for which the yeast fitness is 0.734. The figure for C11U A40C G68A is 0.733; for G6A A20C C34A A45U C46U A57C it is at most 0.5; for A40U G67A A70C it is 0.572.

With C27G C31G C46A, the yeast fitness came out at 0.932. To C27A A36G belongs 0.761. Turning to U2C C29U C66G G68A, the yeast fitness is at most 0.5. The figure for U3A U16C U19C C46U is at most 0.5. To G6A U28G C60G belongs at most 0.5; to G9U U16G C66A, at most 0.5. The figure for U54G G63C A69C is 0.535. Consider C22G G63A C66U, for which the yeast fitness was found to be 0.593. To A43U C46G U54A belongs 0.538. The figure for G18A U26A C27U C49U G58A is at most 0.5; for C11A G23C U32G C34A it is at most 0.5.

With C5U A15C, the yeast fitness stood at 0.763. In the case of A45G A65G, the yeast fitness worked out at 1.04.

On to U7A A40U, for which the yeast fitness amounted to 0.714. The figure for U28C C29G is 0.566; for G25A G67A it is 0.875.

Regarding A21C C31U, the yeast fitness was 0.733. As to C5U U13C C24G U26C A37G G38U U54G C61G, the yeast fitness is at most 0.5.

For the variant U3C C4U, the yeast fitness came out at 1.01. The figure for A15U A20G C55U G63C is at most 0.5. In the case of C4G C30A C62G, the yeast fitness is at most 0.5. G48C G67C A70U: the yeast fitness came to 0.53. To C11A A21C G25C C34A A36U G44A belongs at most 0.5; to G10C U19A A37C, 0.502; to C30A A65C, 0.814. Turning to A21C C27U C46G G48A C62G G68C, the yeast fitness was at most 0.5. The figure for G10C C30G C49G is at most 0.5. To U2G U26G C49G belongs 0.724; to C24U U28C A37G C62U, at most 0.5; to U53G G56C G67A, at most 0.5. In the case of A43G A45G C55U, the yeast fitness was at most 0.5. Take C30G G48A: the yeast fitness came out at 0.633. For the variant C4A G18C C31U A57G U64C, the yeast fitness is at most 0.5. The figure for C22U C31G C49U A65G is at most 0.5; for C31G G51A C55G G68C it is 0.56; for C5A C11A C30U C31A C61A it is at most 0.5. With C11G A57G, the yeast fitness is 0.624. To C4U G38C G50A A70G belongs at most 0.5. On to A20U A21U C31G C55A C66U, for which the yeast fitness was at most 0.5. The figure for G18C C29G A36C G44C G50A C66A is at most 0.5; for U13A A40G U47G G63C it is 0.535. U7G A43U: the yeast fitness was 0.914. To C22U C29A A36G A45U belongs at most 0.5; to C11G A43C, 0.63; to G6C A70U, 0.823. For the variant G10C G25C G38C A40G A42G, the yeast fitness is at most 0.5.

On to C5G C49G U53A, for which the yeast fitness was at most 0.5. To C46A U59C belongs 0.898. The figure for U13A U28A C31U G39A A57G is at most 0.5; for A40U A43C U59C it is 0.752; for G12C A14C A20U A21U C33A G48A C62U it is at most 0.5. The figure for G9C G23A A43U A57U is 0.561. Take G6C C24U: the yeast fitness came to 0.751.

With C29U U53A C61U, the yeast fitness was 0.685.

On to C11G C30A C31G G50A, for which the yeast fitness was at most 0.5.

Take U59A C66G: the yeast fitness is 0.669. The figure for U19A A42G G67U is 0.585. To A14G C29G C31U belongs 0.6; to U2A G6C A37U, at most 0.5. For U26C C46A U47G G50A A69C, the yeast fitness is at most 0.5.

Turning to G9C C27U C33G A37G C66U, the yeast fitness was at most 0.5.

As to U2A U13G U28A A36U G56A C62G U64G, the yeast fitness was at most 0.5. Take G12C C33G G44C A69C: the yeast fitness is at most 0.5. Regarding U26G U53A C55U C61A, the yeast fitness was at most 0.5. The figure for U35G U59A is 0.646; for U13G U28G A57U A65C A69C it is at most 0.5; for U8C U28G C46G C49U A69C it is at most 0.5. In the case of G17C C66U, the yeast fitness was determined as 0.705. To U2A U19G A65U belongs 0.644; to A14C C24U U26A G52C, at most 0.5; to G17A A20G U53A, at most 0.5. To U3A C4A G18C C34U A36G G63C belongs at most 0.5. The figure for C11U G39C is 0.68; for A21U C55A it is at most 0.5; for C24G A36U A40G U64C it is at most 0.5. For U16G A40G, the yeast fitness was found to be 0.935.

Consider C11G C31A, for which the yeast fitness was 0.508. To C22G G63C belongs 0.623; to G12A U19G U35C A40U, 0.521; to U26G U64C, 0.878. To C33G G51C G68A A69C belongs 0.607; to C11G U13A U16G U26A C66U, at most 0.5. On to C30G G44A G48A G58A, for which the yeast fitness was at most 0.5. Consider A15U A37C, for which the yeast fitness was found to be 0.678. Consider U2G C4A A37U, for which the yeast fitness was at most 0.5. G10A C11G U28A C33U G38A C49U: the yeast fitness was at most 0.5. To C34G C62G belongs 0.559. The figure for G18C C34G G58C is at most 0.5; for C33U A42C A70G it is 0.75.

For C4U A15U A45G C62G, the yeast fitness was at most 0.5.

On to C4G A40G A42U, for which the yeast fitness is at most 0.5.

Consider U8G C60G C61A, for which the yeast fitness came out at 0.597. The figure for A20U C31G is 0.865; for C5U C22G A69C it is 0.691; for A15U G18C G41A A69C A70G it is at most 0.5. As to G12C C27U A69U, the yeast fitness came out at 0.599.

As to U7C G18C C61U, the yeast fitness is at most 0.5.

In the case of C24G C33G A36C A37C A42C, the yeast fitness amounted to 0.505. Turning to C11G A37G G50A, the yeast fitness was at most 0.5.

On to C46U C49A C60A A70C, for which the yeast fitness is at most 0.5. G17A C33G A40U A45G A65G: the yeast fitness was at most 0.5. As for G17C A20U A42U G67A, the yeast fitness is at most 0.5.

On to C24A C33A C49U A69U, for which the yeast fitness was at most 0.5. To G10C G18A G25C A45G belongs at most 0.5. With A14G U35G A37U, the yeast fitness is at most 0.5. In the case of C30U A43C G67U, the yeast fitness was 0.571.

As for C11A G25A, the yeast fitness came to 0.572. In the case of A40G U53A, the yeast fitness was 0.654. To U3G G10C U26C belongs at most 0.5; to U3C C22G, 0.859. For U3A U35A, the yeast fitness was determined as 0.658. To G10A A20C G38A G41A belongs at most 0.5. Take U3G G67A: the yeast fitness is 0.846.

With G23A C33G C62A, the yeast fitness was 0.742. C30U C31U A70C: the yeast fitness was 0.784.

In the case of A14U C34A C46U, the yeast fitness is at most 0.5. C30U G39A C62U G68C: the yeast fitness was 0.571.

Regarding G6C A15U, the yeast fitness stood at 0.738. In the case of U13A C33G A37G, the yeast fitness was at most 0.5. To C49U C62G belongs 0.704; to A65G G68A, 0.924. Regarding C33U A42C, the yeast fitness came to 0.63.

As to C11U A57U, the yeast fitness was 0.677.

With C24G G56C U59C, the yeast fitness was at most 0.5.

As for U16C C30U G41C, the yeast fitness is at most 0.5.

Consider U3C A37G A70U, for which the yeast fitness came to 0.568. As to U19C G39C G41C, the yeast fitness came out at 0.51. For C30G C33G C60G A70C, the yeast fitness is at most 0.5.

In the case of U32C A40U A43G, the yeast fitness came out at 0.684. The figure for U3A C33U A45U is 0.834; for C5G C22A U26C C33G G63A it is at most 0.5. With U2G C4U G56A C61A C62U A65U A69C, the yeast fitness is at most 0.5.

With U3C U7A C29A G58A C61G A70U, the yeast fitness amounted to 0.531. On to C11A C29A U35A A65G, for which the yeast fitness was at most 0.5. Regarding C31G G68A, the yeast fitness is 0.802. In the case of C5G A15U, the yeast fitness was determined as 0.747.

For U3C G6A G18C C30U C31U A65U, the yeast fitness is at most 0.5.

For the variant U2C U26C C55A, the yeast fitness was found to be 0.732. To U13A A42C belongs 1.05; to A36G G38C G63A, at most 0.5; to G25A C31U G38C C62U, 0.697.

With C27A U32A C61G U64C, the yeast fitness was at most 0.5. To U16G G68A belongs 0.967. As to G10A A45G C46G U54G A70C, the yeast fitness was 0.532. To U8G G12A G50C G52C C55U C62U A70C belongs at most 0.5. Consider U13G C22U C31A C55U G63A A69C, for which the yeast fitness is at most 0.5.

For C5G G6A C29G, the yeast fitness worked out at 0.533. To G48A G68U A69C belongs 0.524; to U3C U19C C34U U53C, at most 0.5; to A14C C27U C31U C33A G67C, 0.541. The figure for C5A U8C C30G C31G A65C is at most 0.5; for C5G U26G G38C G51C it is at most 0.5. To A36U U47G A70G belongs at most 0.5; to A15U G58C C66U, 0.631. For the variant A14G G25A C30A A57U, the yeast fitness stood at 0.607. For G6A A14G C33A G39C, the yeast fitness was at most 0.5. For G9A C34A G58A A70C, the yeast fitness was at most 0.5. In the case of U3G A20C, the yeast fitness stood at 0.987.

With C5U U13A C62U A65C, the yeast fitness is at most 0.5.
